Shown are actives, neighbours in structure and some others; about 2.6% of the full set was active somewhere.
Calb FLC: C. albicans growth modulation with fluconazole | C. albicans CaCi-2 (fluconazole-resistant clinical isolate) + fluconazole, Alamar Blue growth, 48 h | growth inhibition, % (test concentration not listed) | 300,000 tested, 0.57% active | AID 1979;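 active means growth inhibition above about 58% in most replicates, limit read from the data, passing the limit was not always enough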;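 further: all wells also contain fluconazole at 8 µg/ml as a sub-toxic cotreatment; 0% = median of DMSO wells and 100% = median of geldanamycin control wells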
ASAP1 GAP inh: blocks human ASAP1-stimulated Arf1 GTP hydrolysis | inhibition, % at 16.5 µM | Q9ULH1 | AID 624377 | 360,000 tested, 0.19% active | GDP FP detection; in the data active means inhibition above about 25%;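 further: 0% = vehicle with enzyme and substrate and 100% = no enzyme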
Target sequence (Q9ULH1 325-724 limits assumed): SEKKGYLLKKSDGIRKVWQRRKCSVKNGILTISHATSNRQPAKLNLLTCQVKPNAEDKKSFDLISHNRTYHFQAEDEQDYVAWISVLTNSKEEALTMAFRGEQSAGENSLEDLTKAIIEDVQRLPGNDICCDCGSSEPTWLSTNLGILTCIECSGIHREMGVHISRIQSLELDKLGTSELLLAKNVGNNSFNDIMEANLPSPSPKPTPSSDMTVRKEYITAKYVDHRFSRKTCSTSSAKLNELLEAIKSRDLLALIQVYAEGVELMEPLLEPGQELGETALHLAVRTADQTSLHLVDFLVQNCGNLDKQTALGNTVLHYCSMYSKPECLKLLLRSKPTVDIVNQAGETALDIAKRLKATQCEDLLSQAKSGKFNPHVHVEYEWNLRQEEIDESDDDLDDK
VIM-2 inh: inhibitors of Pseudomonas aeruginosa VIM-2 metallo-beta-lactamase; purified VIM-2, nitrocefin hydrolysis, epi-absorbance fluorescence; inhibition, % at 5.6 µM; 290,000 tested, 0.89% active;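 active means inhibition above the mean of all tested compounds plus 3 SD, cutoff set per screening run, cut at about 7.5% in these data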;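 further: red hydrolysis product quenches plate fluorescence so inhibitors raise well fluorescence; 0% = enzyme with DMSO and 100% = DMSO without enzyme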
IMP-1 inhibitor: inhibitors of Pseudomonas aeruginosa IMP-1 metallo-beta-lactamase. purified IMP-1, nitrocefin hydrolysis, epi-absorbance fluorescence. inhibition, % at 5.6 µM. 290,000 tested, 0.45% active;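 active means inhibition above the mean plus 3 SD of all compounds in the same screening run, cut at about 4.5% in these data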;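 further: 0% = IMP-1 with DMSO and 100% = DMSO wells lacking enzyme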
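System: purified IMP-1 / Input: IMP-1 dispensed at 0.2 nM / Medium: 50 mM HEPES pH 7.1, 50 µM ZnSO4, 0.05% Brij 35 / Timing: 15 min enzyme–compound preincubation, then 25 min nitrocefin reaction, 25 °C / Technique: plate fluorescence quenching by hydrolysis product, ex 480/em 530 nm / Repeats: singlicate testing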
ARFGAP1 inh: inhibitors of rat ARFGAP1 | Arfgap1-stimulated ARF1 GTP hydrolysis, GDP FP detection | inhibition, % at 16.5 µM | 360,000 tested, 0.26% active | AID 651572;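 active means inhibition above a per-plate limit, mean inhibition of low control wells plus 3 SD, cut at about 25% in these data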;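 further: 0% = DMSO wells with enzyme and 100% = wells lacking Arfgap1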
Target sequence (Q62848 1-136 limits assumed): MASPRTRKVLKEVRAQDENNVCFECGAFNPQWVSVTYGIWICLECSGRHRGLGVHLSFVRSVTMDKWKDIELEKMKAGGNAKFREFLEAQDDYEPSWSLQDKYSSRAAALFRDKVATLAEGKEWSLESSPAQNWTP
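Replicates: Single well per compound | Assay system: Truncated rat Arfgap1 GAP domain | Control set: No-Arfgap1 wells (100%) versus DMSO full-reaction wells (0%) | Times: Enzyme reaction 120 min at 25 °C after 20 min preincubation | Reagent: Human ARF1(Δ1-17)-GTP substrate | Measured by: Tracer-displacement fluorescence polarization with EDTA stop, 620/688 nm | Measure: Percent inhibition of Arfgap1-stimulated GTP hydrolysis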
PHOSPHO1 block: inhibitors of human PHOSPHO1 phosphatase | recombinant PHOSPHO1, absorbance phosphatase assay | inhibition, % at 13.3 µM | 290,000 tested, 1.1% active; in the data active means inhibition above about 60%
The depositor's hits bear a star; . = not tested or not shown; ! = not confirmed by another sample.

SMILES	Calb FLC	ASAP1 GAP inh	VIM-2 inh	IMP-1 inhibitor	ARFGAP1 inh	PHOSPHO1 block
NC(=O)c1cccc2c1-c1ccccc1/C2=N/NC(N)=S	1	-4	1	-2	-11	15
CCN(C(=O)c1ccc2c(=O)n3c(nc2c1)CCCCC3)c1cc(OC)ccc1OC	-3	-2	2	1	1	65*
COc1cc(-c2nn3c(Cc4ccccc4)nnc3s2)cc(OC)c1OC	5	-4	1	0	-2	77*
CC(=O)N1CCc2c(sc(NC(=O)c3ccc([N+](=O)[O-])o3)c2C(N)=O)C1	.	-5	.	.	27*	.
O=C(CCC(=O)Nc1ccc(Cl)cc1Cl)N/N=C/c1ccc([N+](=O)[O-])o1	101*	5	-2	-2	5	-6
Cc1ccc(/C=C2\SC(=S)N(NS(=O)(=O)c3ccc(C)cc3)C2=O)cc1	-1	-6	-3	-2	-11	-24
CN(C)CCCCOc1ccc(Br)cc1Cl	1	7	2	24*	-19	30
CC(=O)c1c(C)nc(-c2cccc([N+](=O)[O-])c2)n1O	76*	-2	-3	-3	-1	38
CC1CCCCC1NC(=O)Cn1cccc1C(=O)c1ccccc1 (stereo unspecified)	-4	3	-4	-1	-6	70*
O=c1c2ccccc2nc(/C=C/c2ccc([N+](=O)[O-])o2)n1CCCO	108*	7	-1	-3	-2	-14
CC1=C(C(=O)N(C(C)C)C(C)C)CC(CC(=O)NCc2cccc3ccccc23)C(=O)N1Cc1ccc(C(C)(C)C)cc1 (stereo unspecified)	.	-1	.	.	8	.
COc1cc(/C=C2/S/C(=N/S(=O)(=O)c3ccccc3)NC2=O)c([N+](=O)[O-])cc1OC	-2	-7	-1	-2	3	71*
CCOC(=O)C1(C)/C(=N/Nc2cccc(Cl)c2)C(=O)C(=O)N1c1ccccc1 (stereo unspecified)	4	-8	-1	-2	1	0
O=C(Nc1c(F)c(F)c(F)c(F)c1F)OC[C@@H]1CSCCS(=O)(=O)N1	.	11	.	.	6	.
Cc1ccc(-c2nnc(SCc3ccc(C#N)cc3)n2Cc2ccco2)cc1	25	12	-1	-5	-6	100*
CCOC(=O)CN1NC2(CCCCC2)NC1=S	-9	7	-5	-4	5	100*
OCC(CCc1c[nH]c2ccccc12)c1c[nH]c2ccccc12 (stereo unspecified)	.	5	.	.	19	.
O=C(CN1C(=O)NC2(CCCCCCC2)C1=O)NC1CCCc2ccccc21 (stereo unspecified)	-6	6	-3	-2	6	173*
CCC(C(=O)NC1CCCC1)n1c(C2CCCC2)nc2ccccc21 (stereo unspecified)	.	9	.	.	6	.
COc1ccccc1-c1cc(C(=O)NC(C)C)no1	-29	11	-6	-1	9	60*
O=C1NC(Cc2ccc(O)cc2)c2nc3ccc(F)cc3c(=O)n2-c2cc3ccccc3cc21 (stereo unspecified)	.	4	.	.	4	.
O=C(NCc1ccc(Cl)cc1)c1ncn[nH]1	-9	9	0	-2	2	73*
CCOc1ccc(C(C)=O)cc1CSc1nnc(-c2ccoc2C)n1N	-3	-11	-5	-3	-21	75*
CCCc1nc2oc3c(NCCN(C)C)ncnc3c2c2c1CCCC2	8	14	6	0	-10	19
CCOc1ccc(/C=N/n2cc(-c3ccccc3)[nH]c2=S)cc1	16	2	-6	-5	-7	-31
SMILES	Calb FLC	ASAP1 GAP inh	VIM-2 inh	IMP-1 inhibitor	ARFGAP1 inh	PHOSPHO1 block
Fc1ccc(NC(=S)Nc2ccc(F)c(Cl)c2)cc1Cl	5	.	-1	-6	.	95*
COc1cc2c(NCCCCCCO[N+](=O)[O-])ncnc2c(OC)c1OC	.	-5	.	.	9	.
Cc1cccc(CNC(=O)c2sc(=O)n(Cc3c(C)cccc3C)c2C)c1	.	-1	.	.	-6	.
COC(=O)c1cccnc1NC(=S)NNC(=O)c1ccccc1	-7	4	-6	11*	8	16
CCOC(=O)/C(=N\Nc1cccc(C(F)(F)F)c1)N(CCOC)CCOC	-7	-10	-2	-4	5	49
N#Cc1c(-c2ccc(Cl)cc2)cc(-c2ccccc2)nc1SCC(=O)O	88*	-13	-1	-4	-13	9
COC(=O)c1cc2c(c3c4cc(OC)ccc4n(S(=O)(=O)c4cccc(C)c4)c13)C(=O)N(Cc1ccc(N(C)C)cc1)C2	.	-4	.	.	0	.
S=c1nc(C2CC2)[nH]c2ccccc12	6	1	11*	-3	5	-10
CC(C)(C)n1nnnc1C(c1ccccc1)N1CCN(C(=O)C2CCCO2)CC1 (stereo unspecified)	.	-12	.	.	-2	.
COc1ccc2c(c1)[C@@H](NC(=O)c1ccncc1)[C@@H]1Cc3ccccc3[C@H]21	.	3	.	.	9	.
Cc1ccc2nc(-c3cccc(Cl)c3)c(Cc3ccccc3C(F)(F)F)n2c1	.	-5	.	.	-3	.
Cc1ccccc1/C=C/c1cc[n+](C)cc1	-6	-4	0	-2	17	-13
CCOC(=O)C1=C(C)NC(SCC(=O)Nc2nc(C)cs2)=C(C#N)C1c1cccs1 (stereo unspecified)	8	1	0	-2	-10	76*
O=C(OCCN1CCOCC1)c1cccnc1	35	-13	-1	8.4*!	-4	31
COc1ccc(NC(=O)N(C)C[C@H]2OCCCC[C@H](C)Oc3ccc(NC(=O)Nc4cccc5ccccc45)cc3C(=O)N([C@@H](C)CO)C[C@H]2C)cc1	.	-12	.	.	1	.
CCC(C)(C)c1ccc(OCCCC[n+]2cccc(C)c2C)c(C(C)(C)CC)c1	109*	-11	-2	-2	-2	-6
O=C(O)c1cccc(S(=O)(=O)Nc2ccc(-c3ccccc3)cc2)c1	.	-5	.	.	-11	.
CCN(CC)C(=O)c1ccc(/C=C/c2c[nH]c3ccccc23)[n+](C)c1	2	-2	6	4.8*	8	-13
O=C1C2C3CCC(C3)C2C(=O)N1c1ccc(OS(=O)(=O)c2ccccc2)cc1 (stereo unspecified)	0	7	-2	-2	-1	60*
CN(c1cccnc1)c1ccc(NC(=O)CCc2c[nH]c3ccccc23)cc1Br	.	13	.	.	2	.
COC(=O)C1CCN(C2=C(NS(=O)(=O)c3ccc(Cl)cc3)C(=O)c3ccccc3C2=O)CC1	7	7	8.4*	-1	-4	27
COc1ccc(Cl)cc1Nc1cc(C)nc2ncnn12	.	8	.	.	1	.
N#Cc1c(-c2ccco2)c2c([nH]c1=S)CCCC2	15	13	.	.	-8	62*

Screens as filed in PubChem BioAssay.
